The results in this text go back to ChEMBL document CHEMBL2163314, “Potent aminocyclitol glucocerebrosidase inhibitors are subnanomolar pharmacological chaperones for treating gaucher disease” (J Med Chem, 2012).

In series [1] the test system is T1, Lysosomal acid glucosylceramidase (Homo sapiens), P04062 [N409S].
T1 sequence (whole entry): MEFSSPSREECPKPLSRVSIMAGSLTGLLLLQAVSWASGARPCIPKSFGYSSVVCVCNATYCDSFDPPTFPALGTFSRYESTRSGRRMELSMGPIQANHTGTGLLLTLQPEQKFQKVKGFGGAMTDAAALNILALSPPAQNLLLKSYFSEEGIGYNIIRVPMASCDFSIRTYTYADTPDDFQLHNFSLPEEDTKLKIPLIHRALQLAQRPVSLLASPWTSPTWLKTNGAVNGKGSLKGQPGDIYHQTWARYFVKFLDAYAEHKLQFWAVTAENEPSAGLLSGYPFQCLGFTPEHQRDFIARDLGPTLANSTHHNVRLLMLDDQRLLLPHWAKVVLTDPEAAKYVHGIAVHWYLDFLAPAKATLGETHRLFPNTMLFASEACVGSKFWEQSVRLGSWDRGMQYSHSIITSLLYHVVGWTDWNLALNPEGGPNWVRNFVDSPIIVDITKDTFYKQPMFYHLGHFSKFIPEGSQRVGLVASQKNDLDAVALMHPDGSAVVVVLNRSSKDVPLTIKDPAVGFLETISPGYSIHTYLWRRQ
Nature of the series: Agonist activity at glucosylceramidase N370S mutant in lymphoblast obtained from Gaucher disease patient using 4-methylumbelliferyl-beta-D-glucopyranoside as substrate preincubated at 1 uM for 3 days measured 2 hrs post substrate addition by fluorescence assay relative to untreated control. It counts as functional. Summed up:
(§1)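 Patient-derived N370S homozygous lymphoblasts (RPMI-1640, 15% FBS, 37 °C, 5% CO2; passages 5–16) seeded at 2 × 10^5 cells/well, exposed to compound for 3 days. Cells washed in PBS and lysed in water by sonication. Homogenate incubated with 6 mM 4-MU-β-glucoside in 0.1 M citrate phosphate pH 5.2 with 0.25% taurocholate and 0.1% Triton X-100, 37 °C, 2 h. Fluorescence read at 355/460 nm; activity normalized to untreated cells; triplicate.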

The test system is the same in series [2]. The experiment in a line: Agonist activity at glucosylceramidase N370S mutant in lymphoblast obtained from gauchers patient using 4-methylumbelliferyl-beta-D-glucopyranoside as substrate preincubated at 1 to 5000 nM for 3 days measured 2 hrs post substrate addition by fluorescence assay relative to untreated control. It counts as functional. Summed up: as §1

Series [3] concerns the target T2, Lysosomal acid glucosylceramidase (Homo sapiens) (UniProt P04062).
T2 sequence (whole entry): T1 sequence (whole entry) with S409N
Particulars: 50 uM.

For series [4], the system named is T1, Lysosomal acid glucosylceramidase (Homo sapiens), P04062 [N409S]. The experiment in a line: Agonist activity at glucosylceramidase N370S mutant in lymphoblast obtained from Gaucher disease patient using 4-methylumbelliferyl-beta-D-glucopyranoside as substrate preincubated at 1 nM for 3 days measured 2 hrs post substrate addition by fluorescence assay relative to untreated control. It counts as functional. Summed up:
as §1

Series [5] deals with Lysosomal alpha-glucosidase (Homo sapiens) (UniProt P10253). The experiment in a line: Inhibition of lysosomal alpha-glucosidase in human fibroblast at 5 uM after 24 hrs.
Series [6] addresses T3, Beta-galactosidase (Homo sapiens) (UniProt P16278).
T3 sequence (whole entry): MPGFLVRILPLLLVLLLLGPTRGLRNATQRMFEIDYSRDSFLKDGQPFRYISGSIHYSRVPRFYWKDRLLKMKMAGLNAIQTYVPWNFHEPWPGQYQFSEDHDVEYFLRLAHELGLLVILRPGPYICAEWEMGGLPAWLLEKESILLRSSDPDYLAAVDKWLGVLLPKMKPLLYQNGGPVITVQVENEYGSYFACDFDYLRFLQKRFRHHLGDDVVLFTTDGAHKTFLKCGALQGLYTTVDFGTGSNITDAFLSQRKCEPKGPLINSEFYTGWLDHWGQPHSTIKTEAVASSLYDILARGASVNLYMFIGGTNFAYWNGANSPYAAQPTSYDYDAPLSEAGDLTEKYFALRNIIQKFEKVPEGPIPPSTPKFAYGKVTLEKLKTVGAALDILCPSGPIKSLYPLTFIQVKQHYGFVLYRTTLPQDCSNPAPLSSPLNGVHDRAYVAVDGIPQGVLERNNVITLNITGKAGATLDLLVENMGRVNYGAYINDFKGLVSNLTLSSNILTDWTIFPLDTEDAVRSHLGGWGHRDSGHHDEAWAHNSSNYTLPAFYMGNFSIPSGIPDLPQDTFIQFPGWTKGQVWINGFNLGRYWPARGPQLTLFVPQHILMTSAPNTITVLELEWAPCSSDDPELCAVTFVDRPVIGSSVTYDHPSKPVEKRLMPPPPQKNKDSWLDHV
Nature of the series: Inhibition of lysosomal beta-galactosidase in human fibroblast at 5 uM after 24 hrs.

Series [7] has as its target T4, Ceramide glucosyltransferase (Mus musculus) (UniProt O88693).
T4 sequence (whole entry): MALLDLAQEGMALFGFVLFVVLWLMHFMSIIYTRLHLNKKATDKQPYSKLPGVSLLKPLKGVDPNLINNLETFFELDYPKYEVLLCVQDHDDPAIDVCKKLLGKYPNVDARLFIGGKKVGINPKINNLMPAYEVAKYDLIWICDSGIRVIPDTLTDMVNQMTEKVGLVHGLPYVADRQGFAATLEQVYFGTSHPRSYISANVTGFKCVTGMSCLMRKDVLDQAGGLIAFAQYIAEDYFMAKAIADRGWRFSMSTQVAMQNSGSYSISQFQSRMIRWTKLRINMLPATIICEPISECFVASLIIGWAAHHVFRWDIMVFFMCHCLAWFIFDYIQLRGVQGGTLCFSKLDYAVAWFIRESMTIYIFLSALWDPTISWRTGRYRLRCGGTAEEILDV
The experiment in a line: Inhibition of GCS activity in mouse tissue homogenate at 250 uM.

For series [8], the target named is T4, Ceramide glucosyltransferase (Mus musculus). Nature of the series: Inhibition of GCS activity in mouse tissue homogenate at 50 uM.
A short description of series [9]: Cytotoxicity against human fibroblasts at 5 uM. It is filed as cell-based. As to conditions: fibroblast.

Changes are numbered by the printed parent chain. Calls of active or inactive are those of the source. No cut-off for these calls is given here.

In series [1], `CCCCCCCCCN[C@H]1[C@H](O)[C@@H](O)[C@H](O)[C@@H](O)[C@H]1OC.Cl` returned a fold change (FC) of 2.

As usually defined, the inhibition is the change of the read-out against control, counted positive when it falls. Regarding `CCCCCCCCCN[C@H]1[C@H](O)[C@@H](O)[C@H](O)[C@@H](O)[C@@H]1O`, the result in series [2] was inactive. Also, the inhibition in [3] is 23%.

For the molecule `CCCCCCCCCN[C@H]1[C@H](O)[C@@H](O)[C@H](O)[C@@H](O)[C@@H]1OCCCCCCCCC.Cl`, the inhibition in series [4] was 90%; in [5], less than 16%; in series [6] it was less than 16%; in series [7], 56%. In series [1], this molecule registered a fold change (FC) of 1.4. The inhibition entry in [8] was “inactive”. Besides, the Activity entry in series [9] is “Non-toxic”.

The molecule `CCCCCCCCCN[C@H]1[C@H](O)[C@@H](O)[C@H](O)[C@@H](O)[C@@H]1OC.Cl` yielded an inhibition in [3] of 23%.

As for `CCCCCCCCCN[C@@H]1[C@H](O)[C@@H](O)[C@H](O)[C@@H](O)[C@@H]1O`, the result in series [2] was inactive. In addition, the inhibition in series [3] stood at 23%.

For `CCCCCCCCCN(CCCCCCCCC)[C@@H]1[C@H](O)[C@H](O)[C@@H](O)[C@H](O)[C@H]1O.Cl`, the inhibition in series [5] is less than 16%; in [6], less than 16%; in [7], 56%. The inhibition entry in [8] was “inactive”. Also, the result in series [2] was inactive. For the same molecule, the Activity result in [9] is on record as “Non-toxic”.

Regarding `CCCCCCCCCN[C@H]1[C@H](O)[C@@H](O)[C@H](O)[C@@H](O)[C@H]1OCCCCCCCCC.Cl`, the fold change (FC) in series [4] amounted to 1.9. The inhibition entry in [5], in [6] and in [8] was “inactive” in each case. The same molecule yielded an inhibition in series [7] of 56%. The Activity entry in series [9] is “Non-toxic”.
